According to ChEMBL document CHEMBL4814076, “Discovery of a Potent and Selective Covalent Inhibitor of Bruton's Tyrosine Kinase with Oral Anti-Inflammatory Activity” (ACS Med Chem Lett, 2021):
The source made the active and inactive calls. The calls are words filed in the database; no cut-off is given here.

Experiments:
[1] = biological target: Serine/threonine-protein kinase B-raf (Homo sapiens, UniProt P15056); test: Inhibition of recombinant human B-RAF (416 to end residues) using myelin basic protein as substrate incubated for 40 mins in presence of [gamma33P]ATP by scintillation counting method
[2] = biological target: T1, Tyrosine-protein kinase BTK (Homo sapiens, UniProt Q06187); test: Inhibition of BTK in human whole blood assessed as inhibition of IgM-induced B-cell activation; format: tissue-based
[3] = biological target: Proto-oncogene tyrosine-protein kinase Src (Homo sapiens, UniProt P12931); test: Inhibition of recombinant human SRC (1 to 530 residues) using GGEEEEYFELVKKKK as substrate incubated for 40 mins in presence of [gamma33P]ATP by scintillation counting method
[4] = Cmax in Beagle dog at 2.5 mg/kg, po measured upto 24 hrs by LC-MS/MS analysis; format: ADME, organism-based, Canis lupus familiaris; set-up: route oral, dose 2.5 mg/kg, time <=24; settings: in vivo
How it was run: (§1)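 Rats (nonfasted; IV 1 mg/kg, PO 5 mg/kg) and dogs (fasted; IV 0.5 mg/kg, PO 2.5 mg/kg) dosed from 20% hydroxypropyl-β-cyclodextrin solution.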

[5] = biological target: T2, Tyrosine-protein kinase Tec (Homo sapiens, UniProt P42680); test: Inhibition of recombinant human TEC (174 to end residues) using EFPIYDFLPAKKK as substrate incubated for 40 mins in presence of [gamma33P]ATP by scintillation counting method
T2 sequence (P42680 whole entry): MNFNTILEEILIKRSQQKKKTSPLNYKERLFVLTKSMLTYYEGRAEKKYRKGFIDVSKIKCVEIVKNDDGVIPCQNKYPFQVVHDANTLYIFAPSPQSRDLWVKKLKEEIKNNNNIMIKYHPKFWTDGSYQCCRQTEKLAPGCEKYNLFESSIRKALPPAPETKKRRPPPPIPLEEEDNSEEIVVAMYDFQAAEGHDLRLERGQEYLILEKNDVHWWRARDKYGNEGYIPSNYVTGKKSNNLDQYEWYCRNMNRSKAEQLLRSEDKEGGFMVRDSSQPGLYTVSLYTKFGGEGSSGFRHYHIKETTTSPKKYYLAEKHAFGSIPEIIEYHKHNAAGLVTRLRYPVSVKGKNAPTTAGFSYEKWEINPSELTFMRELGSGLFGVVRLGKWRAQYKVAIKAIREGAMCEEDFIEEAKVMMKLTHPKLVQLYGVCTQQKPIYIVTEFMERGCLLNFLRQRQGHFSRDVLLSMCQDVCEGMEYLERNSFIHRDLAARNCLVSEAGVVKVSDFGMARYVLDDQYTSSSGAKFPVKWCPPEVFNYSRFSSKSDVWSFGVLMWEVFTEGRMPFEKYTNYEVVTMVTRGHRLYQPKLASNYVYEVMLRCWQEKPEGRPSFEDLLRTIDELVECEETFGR

[6] = Tmax in Beagle dog at 2.5 mg/kg, po measured upto 24 hrs by LC-MS/MS analysis; format: ADME, organism-based, Canis lupus familiaris; settings: in vivo; how it was run: as §1
[7] = Inhibition of BTK in Wistar rat whole blood assessed as reduction in anti-IgD-induced B220/CD86+ expression incubated for 1 hr followed anti-IgD stimulation and measured after overnight by flow cytometry analysis; format: tissue-based; settings: Rattus norvegicus, Blood, 1 h
How it was run: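 B-cell activation induced by anti-IgD in rat whole blood, read as B220+CD86+ cells.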

[8] = Volume of distribution at steady state in Sprague-Dawley rat at 5 mg/kg, po or 1 mg/kg, iv measured upto 24 hrs by LC-MS/MS analysis; format: ADME, organism-based; settings: in vivo, read-out: Vdss; how it was run: as §1
[9] = biological target: T1, Tyrosine-protein kinase BTK; test: Irreversible covalent inhibition of recombinant unphosphorylated human GST-tagged BTK kinase domain (389 to 659 residues) expressed in insect cells assessed as protein-compound adduct formation under denaturing conditions by HPLC analysis
How it was run: (§2)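 BTK protein incubated with compound. Adduct mass measured under denaturing and nondenaturing conditions.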

[10] = biological target: T1, Tyrosine-protein kinase BTK; test: Irreversible covalent inhibition of recombinant unphosphorylated human GST-tagged BTK kinase domain (389 to 659 residues) expressed in insect cells assessed as protein-compound adduct formation under native conditions by HPLC analysis; how it was run: as §2
[11] = biological target: Tyrosine-protein kinase Lck (Homo sapiens, UniProt P06239); test: Inhibition of recombinant human full length LCK using KVEKIGEGTYGVVYK as substrate incubated for 40 mins in presence of [gamma33P]ATP by scintillation counting method
[12] = Half life in Beagle dog at 0.5 mg/kg, iv measured upto 24 hrs by LC-MS/MS analysis; format: ADME, organism-based, Canis lupus familiaris; settings: in vivo; how it was run: as §1
[13] = Half life in Sprague-Dawley rat at 1 mg/kg, iv measured upto 24 hrs by LC-MS/MS analysis; format: ADME, organism-based; settings: in vivo; how it was run: as §1
[14] = Volume of distribution at steady state in Beagle dog at 2.5 mg/kg, po or 0.5 mg/kg, iv measured upto 24 hrs by LC-MS/MS analysis; format: ADME, organism-based, Canis lupus familiaris; settings: in vivo, read-out: Vdss; how it was run: as §1
[15] = Cmax in Sprague-Dawley rat at 5 mg/kg, po measured upto 24 hrs by LC-MS/MS analysis; format: ADME, organism-based; set-up: route oral, dose 5 mg/kg, time <=24; settings: in vivo; how it was run: as §1

T1 sequence (Q06187 whole entry, the tested form may be a part): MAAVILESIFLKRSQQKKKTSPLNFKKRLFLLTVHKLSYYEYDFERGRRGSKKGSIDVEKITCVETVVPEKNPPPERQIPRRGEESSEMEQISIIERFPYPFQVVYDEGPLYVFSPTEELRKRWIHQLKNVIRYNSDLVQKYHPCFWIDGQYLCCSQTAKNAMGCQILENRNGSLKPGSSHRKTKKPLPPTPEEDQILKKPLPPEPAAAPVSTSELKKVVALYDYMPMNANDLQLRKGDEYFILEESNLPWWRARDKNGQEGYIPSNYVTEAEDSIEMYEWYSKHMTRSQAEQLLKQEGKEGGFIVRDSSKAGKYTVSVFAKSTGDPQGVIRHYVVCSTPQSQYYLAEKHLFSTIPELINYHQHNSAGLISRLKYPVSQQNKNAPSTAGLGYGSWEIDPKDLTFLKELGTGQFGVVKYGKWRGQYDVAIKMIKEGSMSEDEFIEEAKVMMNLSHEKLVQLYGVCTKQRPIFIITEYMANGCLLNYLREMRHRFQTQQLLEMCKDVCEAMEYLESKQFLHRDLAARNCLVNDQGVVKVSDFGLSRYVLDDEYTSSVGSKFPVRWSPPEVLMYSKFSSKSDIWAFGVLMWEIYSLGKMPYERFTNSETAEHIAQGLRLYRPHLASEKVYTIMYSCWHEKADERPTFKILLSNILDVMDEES
Chain of Tyrosine-protein kinase Lck (P06239 whole entry): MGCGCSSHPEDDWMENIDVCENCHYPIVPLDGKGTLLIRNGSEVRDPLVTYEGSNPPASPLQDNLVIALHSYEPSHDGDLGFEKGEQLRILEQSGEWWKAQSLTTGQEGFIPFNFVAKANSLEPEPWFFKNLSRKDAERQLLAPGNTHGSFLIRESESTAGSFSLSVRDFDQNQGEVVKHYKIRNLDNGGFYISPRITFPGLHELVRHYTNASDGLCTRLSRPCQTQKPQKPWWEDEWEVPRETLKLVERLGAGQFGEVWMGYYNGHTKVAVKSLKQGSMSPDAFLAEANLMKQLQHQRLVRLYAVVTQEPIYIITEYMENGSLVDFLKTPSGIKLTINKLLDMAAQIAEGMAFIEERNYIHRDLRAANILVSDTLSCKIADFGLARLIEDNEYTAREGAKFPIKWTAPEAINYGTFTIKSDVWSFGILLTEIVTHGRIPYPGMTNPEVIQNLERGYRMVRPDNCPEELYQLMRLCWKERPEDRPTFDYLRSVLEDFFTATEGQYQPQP
Chain of Proto-oncogene tyrosine-protein kinase Src (P12931 2-536 limits assumed): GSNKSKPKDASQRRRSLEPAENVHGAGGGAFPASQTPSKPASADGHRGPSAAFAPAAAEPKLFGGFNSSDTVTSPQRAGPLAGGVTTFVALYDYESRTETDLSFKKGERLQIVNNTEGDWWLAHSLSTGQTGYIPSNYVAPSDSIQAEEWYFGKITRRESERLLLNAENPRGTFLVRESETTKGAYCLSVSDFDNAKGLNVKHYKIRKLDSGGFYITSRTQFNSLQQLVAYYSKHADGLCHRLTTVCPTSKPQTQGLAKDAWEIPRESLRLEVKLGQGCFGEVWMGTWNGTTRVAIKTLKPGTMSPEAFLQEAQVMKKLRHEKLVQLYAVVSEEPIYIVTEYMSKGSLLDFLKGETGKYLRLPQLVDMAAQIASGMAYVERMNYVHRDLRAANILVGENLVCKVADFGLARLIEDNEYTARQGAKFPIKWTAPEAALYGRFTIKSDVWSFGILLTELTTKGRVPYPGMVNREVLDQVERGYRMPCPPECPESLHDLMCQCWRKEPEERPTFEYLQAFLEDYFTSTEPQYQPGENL
Chain of Serine/threonine-protein kinase B-raf (P15056 whole entry): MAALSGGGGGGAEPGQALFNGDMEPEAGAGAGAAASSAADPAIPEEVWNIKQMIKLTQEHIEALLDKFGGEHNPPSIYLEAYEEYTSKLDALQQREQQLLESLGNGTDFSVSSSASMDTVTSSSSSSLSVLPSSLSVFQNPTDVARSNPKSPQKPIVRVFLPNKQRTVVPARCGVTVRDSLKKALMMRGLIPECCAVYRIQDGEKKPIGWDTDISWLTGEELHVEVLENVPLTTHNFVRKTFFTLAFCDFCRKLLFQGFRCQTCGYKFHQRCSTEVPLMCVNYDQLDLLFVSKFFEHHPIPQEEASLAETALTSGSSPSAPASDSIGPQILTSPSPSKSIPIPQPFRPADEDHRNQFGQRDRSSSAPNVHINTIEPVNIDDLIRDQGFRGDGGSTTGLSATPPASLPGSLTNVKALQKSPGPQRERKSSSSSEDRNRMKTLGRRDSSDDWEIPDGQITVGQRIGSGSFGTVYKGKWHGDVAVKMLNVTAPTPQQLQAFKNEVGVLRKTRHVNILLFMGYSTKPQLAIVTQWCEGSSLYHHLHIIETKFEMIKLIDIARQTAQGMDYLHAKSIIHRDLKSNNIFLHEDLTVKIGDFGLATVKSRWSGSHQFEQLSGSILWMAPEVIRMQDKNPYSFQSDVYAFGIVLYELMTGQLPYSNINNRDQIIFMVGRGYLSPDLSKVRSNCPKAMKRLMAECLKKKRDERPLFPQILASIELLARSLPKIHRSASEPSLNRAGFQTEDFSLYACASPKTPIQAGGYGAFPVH

SMILES: C=CC(=O)N1CC[C@@H](NC(=O)c2sc3nccc4c3c2NC(=O)N4c2ccc(Oc3ccccc3)cc2C)C1
- IC50 [1]: 7.84 µM
- IC50 [2]: 84 nM
- IC50 [3]: 3.49 µM
- Cmax [4]: 1500 nM
- IC50 [5]: 409 nM
- Tmax [6]: 48 min
- IC50 [7]: 130 nM
- Vd [8]: 1 L/kg
- inhibition [9]: Active
- inhibition [10]: Active
- IC50 [11]: 130 nM
- half-life [12]: 114 min
- half-life [13]: 18 min
- Vd [14]: 1.1 L/kg
- Cmax [15]: 600 nM
